Tested on: MS2 coat protein
Test: apparent Kd, MS2 coat protein; higher = weaker binding; RNA-MaP array; tryptophan 2.4 mM where present
Procedure, shortened: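 Designs were transcribed by stalled E. coli RNA polymerase on Illumina sequencing-chip clusters. They were titrated with SNAP-549-labelled MS2 coat protein from 0.7 or 1.5 nM, doubling to 3 µM, without and then with constant ligand. Buffer: 100 mM Tris-HCl pH 7.5, 80 mM KCl, 4 mM MgCl2, BSA, DTT, yeast tRNA, Tween-20. Green signal was normalised to red-channel RNA signal and control-cluster median Fmax. Apparent Kd is the median of filtered per-cluster binding-curve fits.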

[1] = designed as: ON switch for tryptophan, no ligand
[2] = ligand present: tryptophan, designed as: ON switch for tryptophan
[3] = designed as: OFF switch for tryptophan, no ligand
[4] = ligand present: tryptophan, designed as: OFF switch for tryptophan

| Sequence | apparent Kd [1] [nM] | apparent Kd [2] [nM] | apparent Kd [3] [nM] | apparent Kd [4] [nM] |
| --- | --- | --- | --- | --- |
| CCAUCUACAUCGGCCGCCACUGAACCAAGGAGACAUGAGGAUCACCCAUGUAUGGGAAACCAUCAUAGGACCGGGAUGAUCUACC | 113 | 122 | – | – |
| GCUAGGUCUACGGCCGCCACUAGACAUGGGUAAGACAUGAGGAUCACCCAUGUACUACGAGUGCAUAGGACCGGGUAGACCUAGC | 326 | 53.5 | – | – |
| AGAUUCGACACGGCCGCCACUUGUGGUGGAUUAUCCUGUGUCGAACAUGAGGAUCACCCAUGUACAAGGACCGGGUGUUGAGUCU | – | – | 136 | 73.9 |
| UUAUAAGUACCGGUCCUCAGAUCCUCAUGACGAGGACCGGUACGGCCGCCACUCGAAACAUGAGGAUCACCCAUGUAAUAACACU | – | – | 23.1 | 19.9 |
| CCGGCCAAUUAGAAAUUAAUUGGCCGGAAACGAGGACCGGUACGGCCGCCACUCGUGGCGGGAGAAACAUGAGGAUCACCCAUGU | – | – | 40 | 26 |
| AGGUACAGCAGGUGAUUCUGGCUGUACCAACGAGGACCGGUACGGCCGCCACUCGAAUAAACAUGAGGAUCACCCAUGUACAAAU | 24.6 | 21.6 | – | – |
| UAGUUGUAGUCGGCCGCCACUGUGAGCAUGGUUAACAUGAGGAUCACCCAUGUCCCGUACUAUAACAGGACCGGGACGUAGUUGC | 48.1 | 22.9 | – | – |
| AAUACCGGUCCUCGAGGGUGAUCCUCAUGACGAGGACCGGUACGGCCGCCACUCGAUAACAUGAGGAUCACCCAUGUAAUCGAGU | – | – | 59 | 56.4 |
| CAUGUGAAAAUAAGAAGAAGAAGAAUAAAUCGAGGACCGGUACGGCCGCCACUCGUCGAAUCACAUGAGGAUCACCCAUGUAGCC | – | – | 65.1 | 50.9 |
| GUUGGACUUUCGGCCGCCACUGAGAGAGUCAUGUGAACAUGAGGAUCACCCAUGUAAUAUAUAUACAGGACCGGGAGGGUUGUAA | – | – | 13.3 | 9.9 |
| CUAGACUGUGCGGCCGCCACUGGCUCAUCCUGCAUUACAUGAGGAUCACCCAUGUUGCGGCCUCCCAGGACCGGGCAUAGUCUGC | 329 | 105 | – | – |
| ACCGAAAGCUCACAUGAGGAUCACCCAUGUCGAGGACCGGUACGGCCGCCACUCGGCAAAUAUAAGGGUGGACGCGUCUCUGCGU | – | – | 39 | 79.8 |
| AACAUGAGGAUCACCCAUGUACCUUUCGAUCGAGGACCGGUACGGCCGCCACUCGAAAACAUGAGGAUCACCCAUGUUCAACAGG | 145 | 87.4 | – | – |
| AACGAGUGGCGGCCAUUGGGUGAUCCUCUACGAGGACCGGUACGGCCGCCACUCGAUAACAUGAGGAUCACCCAUGUGCCGAUAA | – | – | 124 | 133 |
| GGUAACUCUACGGCCGCCACUGAACAUGAGGAUCACCCAUGUAAUGUUCAGAUUUUUUUUUUUUACAGGACCGGGUAGUGUUACC | 178 | 118 | – | – |
| CACAGUGCGAAAUUGAAACCGCACGAUCCUCGAGGACCGGUACGGCCGCCACUCGCGCGGGUCGUACAUGAGGAUCACCCAUGUC | 262 | 371 | – | – |
| ACGGAUCGGAAACGAUCCGCGGCGCGGGUGCGAGGACCGGUACGGCCGCCACUCGGGUAACAUGAGGAUCACCCAUGUCCGAUUU | – | – | 101 | 304 |
| ACGUGGAAAAUUUGUGGUGCUGCCUCAGGCCGAGGACCGGUACGGCCGCCACUCGUACAUGAGGAUCACCCAUGUCGAGUCACUG | – | – | 25.4 | 22.2 |
| GGUAUGUAUUCGGAAACGAAUGCAUACCAACGAGGACCGGUACGGCCGCCACUCGGGCCGUGAUCACAUGAGGAUCACCCAUGUA | – | – | 40.2 | 92.7 |
| GCUACAUGAGGAUCACCCAUGUAUGCGAGCCGAGGACCGGUACGGCCGCCACUCGCUUAACAUGAGGAUCACCCAUGUUGCUCGG | 40.9 | 43.6 | – | – |
| UGUCAGCGAAAGUUGACAUGUUGAACCGGUCGAGGACCGGUACGGCCGCCACUCGAUCUCUCGUACAUGAGGAUCACCCAUGUCG | 11.5 | 10.7 | – | – |
| ACAUGAGGAUCACCCAUGUCAUGAGGUUCACGAGGACCGGUACGGCCGCCACUCGACAUGAGGGUCACCCAUGUGAGGAACACCC | 305 | 97 | – | – |
| GGUUACUCUACGGCCGCCACUGUAAAGUAAAGAUACCUGUACAUGACAUGAGGAUCACCCAUGUACAGGACCGGGUAGUGUAACC | 545 | 232 | – | – |
| UAAACUACACAUGAGGAUCACCCAUGUGGCCGAGGACCGGUACGGCCGCCACUCGUGUGUUAAUAAAAGAACUGCAAGGUUCUUC | 174 | 73.1 | – | – |
| CGUAUUGGAAACAGUACGAGUGAUCCGGUCCGAGGACCGGUACGGCCGCCACUCGAAAUUAAUAAACAUGAGGAUCACCCAUGUA | – | – | 17.8 | 26.8 |
| ACGUUUUAGUCGGCCGCCACUGUUUUCAUGUUCAACAUGAGGAUCACCCAUGUACCUUUUUUUAUCAGGACCGGGACGUAAUAGA | 68.5 | 27.4 | – | – |
| ACAUGAGGAUCACCCAUGUGUGUAAAUCCUCGAGGACCGGUACGGCCGCCACUCGAUUGAGUGUAAGUUGAAUGUAACAUUCAAC | 96.2 | 30.1 | – | – |

| Sequence | apparent Kd [1] [nM] | apparent Kd [2] [nM] | apparent Kd [3] [nM] | apparent Kd [4] [nM] |
| --- | --- | --- | --- | --- |
| UAUCGUCAGACGGCCGCCACUAGUACAUGAGGAUCACCCAUGUAGGUCCUAGAUUCCUCAUGAUCUAGGACCGGGUCUGACGAAU | – | – | 39 | 23 |
| CUCAUCCACGCGGCCGCCACUAUAUUGUGGUGUGAAUGUGACGUAUUACAUGAGGAUCACCCAUGUAGGACCGGGCGUGGAUGAG | – | – | 75.4 | 168 |
| AGCACGGUGAUGGUAGCCGGACGAUAAGUACGAGGACCGGUACGGCCGCCACUCGAAGUCCUACGACAUGAGGAUCACCCAUGUA | 33.2 | 37.9 | – | – |
| GGUUACUCUACGGCCGCCACUGAAAAGUAAAUAUUAAUGUACAUGACAUGAGGAUCACCCAUGUACAGGACCGGGUAGUGUAACC | 84.2 | 21.5 | – | – |
| AGCAACAAGUCGGCCGCCACUCAUUUAACAUGAGGAUCACCCAUGUGAAUAACAUGAUUGUAAUAGAGGACCGGGACAGUUGCAU | 62.5 | 31 | – | – |
| GGAGUAGGAAACUAUUCCAAUCCUCGUGAACGAGGACCGGUACGGCCGCCACUCGAUAAAUAAAUACAUGAGGAUCACCCAUGUA | – | – | 24.4 | 50.2 |
| UUAUAAGUACCGGUCCUCAGAUCCUCAUGACGAGGACCGGUACGGCCGCCACUCGAAACAUGAGGAUCACCCAUGUAAUAAUAAC | – | – | 37.2 | 18.2 |
| AACAUGAGGAUCACCCAUGUCCCAUGUGAACGAGGACCGGUACGGCCGCCACUCGACCGAGGCGGCACAUGAGGAUCACCCACAU | 234 | 608 | – | – |
| AACAUGAGGAUCACCCAUGUCCCAUGUGAACGAGGACCGGUACGGCCGCCACUCGAAUGAGGCGGCACAUGAGGAUCACCCACAU | 131 | 196 | – | – |
| AAACAUGAGGAUCACCCAUGUAUGUUAUUACGAGGACCGGUACGGCCGCCACUCGAUAGAGUAGAAGUAAAUUGUAAUUCAUGUU | – | – | 14.3 | 15.9 |
| UUCGUUGGCGAUCUGGGUUUACCAGAUCGGCGAGGACCGGUACGGCCGCCACUCGUGUUUUCUUUACAUGAGGAUCACCCAUGUU | 19.2 | 15.2 | – | – |
| GGCACAUAGUCGGCCGCCACUAGAAUAAGAUGGAAUAACAUGAGGAUCACCCAUGUAAAAGGGACUAGGACCGGGACUAUGUGCC | – | – | 13.7 | 11.9 |
| GAUUUAACAAAAGUUAGAUCAGUGGGUGAACGAGGACCGGUACGGCCGCCACUCGGACAUGAGGAUCACCCAUGUCCAUGUGAAA | – | – | 17.8 | 43.1 |
| GUGUACAUGAGGAUCACCCAUGUCGAGUUACGAGGACCGGUACGGCCGCCACUCGGCGGCUCGACACGGAUAGCGAUGCGUUGCU | – | – | 43.6 | 110 |
| AGGUACGGAAUCCUCAUGUAGUCGUACCAACGAGGACCGGUACGGCCGCCACUCGAAUAAACAUGAGGAUCACCCAUGUAAUAAU | 34.4 | 19.7 | – | – |
| GGUGUAAUUGACUCUUUGUUUUAUUUGUAACGAGGACCGGUACGGCCGCCACUCGAUAUUCACAUGAGGAUCACCCAUGUUAGCU | – | – | 20.1 | 20.4 |
| CACAUUUUUAGAAGGGCGGUUUCACUCCUGCGAGGACCGGUACGGCCGCCACUCGACAUGAGGAUCACCCAUGUGGAGAAGUUAG | – | – | 20.5 | 110 |
| AAAAUAAAAUAAAAGGUGGAAAUAAGGCGGCGAGGACCGGUACGGCCGCCACUCGCGUACAUGAGGAUCACCCAUGUCUGAAAAU | 22.4 | 27.4 | – | – |
| AAGCGGGCGACGGCCGCCACUUGCCUGUAAUUAGAGAAGGCACAUGAGGAUCACCCAUGUCCCGCAAGGACCGGGUUGCCUCACU | 417 | 84.5 | – | – |
| AGCCACUCGAGUGAUCCUCACGAGUGGCUACGAGGACCGGUACGGCCGCCACUCGAAUUAACAUGAGGAUCACCCAUGUAAUCUA | 81 | 53.8 | – | – |
| UUACACAUCUCGGCCGCCACUGGCUUCAAAAUAAUGUGUACAUGAGGAUCACCCAUGUCCGAGCUCAGGACCGGGAGCAAAGAAG | 26.7 | 27.1 | – | – |
| GUGCCGCAUUCACAUGAGGAUCACCCAUGUCGAGGACCGGUACGGCCGCCACUCGACGUGCUUACAGGUCCUUUAAGGCCCAAUA | – | – | 92.8 | 43.8 |
| AUUCAUGGAAACAUGACAUACAUAUCCGGUCGAGGACCGGUACGGCCGCCACUCGUUUGGAGGCACAUGAGGAUCACCCAUGUUA | 23.9 | 25.9 | – | – |
| GGAGUAGGAAACUAUUCCAAUCCUCGUGAACGAGGACCGGUACGGCCGCCACUCGAUAAAUAAAUACAUGAGGAUCACCCAUGUU | – | – | 68.8 | 118 |
| AGUUCCAGGUCGGCCGCCACUGGCGUGGCCGGUCCUCGGACUUACAUGAGGAUCACCCAUGUGAACAGGACCGGGACCGCAUGGG | – | – | 36.9 | 28.7 |
| UCGUGCAGAGCGGCCGCCACUGUAUUGCGUGCGGAUGACGGAACAUGAGGAUCACCCAUGUUGUUUAGGACCGGGCUUGCCACCA | – | – | 12.7 | 13.9 |
